Assay results published in ChEMBL document CHEMBL1152334, “Quassinoid inhibition of AP-1 function does not correlate with cytotoxicity or protein synthesis inhibition” (J Nat Prod, 2009).
Active and inactive are the calls of the source. The calls are words filed in the database; no cut-off is given here.

How the values were obtained:
[1] = biological target: Signal transducer and activator of transcription 3 (Homo sapiens) (UniProt P40763); experiment: Inhibition of TPA-induced phosphorylation at Tyr705 of Stat3 in HEK293 whole cell extract at 31.6 uM treated 1 hr before TPA stimulation measured after 18 hrs by immunoblot analysis; format: cell-based
Outline: (§1)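 HEK293 cells were exposed to compound or DMSO for 1 h, then induced with TPA 10 ng/mL for 18 h. Cells were lysed in RIPA buffer (10 mM Tris-HCl pH 7.5, 1 mM EDTA, 0.1% SDS, 0.1% deoxycholate, protease inhibitor). Whole-cell extracts were immunoblotted for phospho-IκB-α and phospho-Stat3 (Tyr705), with tubulin as loading control.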

[2] = biological target: Signal transducer and activator of transcription 3 (Homo sapiens) (UniProt P40763); experiment: Inhibition of TPA-induced phosphorylation at Tyr705 of Stat3 in HEK293 whole cell extract at 35.5 uM treated 1 hr before TPA stimulation measured after 18 hrs by immunoblot analysis; outline: as §1
[3] = biological target: Signal transducer and activator of transcription 3 (Homo sapiens) (UniProt P40763); experiment: Inhibition of TPA-induced phosphorylation at Tyr705 of Stat3 in HEK293 whole cell extract at 40.8 uM treated 1 hr before TPA stimulation measured after 18 hrs by immunoblot analysis; format: cell-based; outline: as §1
Nucleic Acid = experiment: Inhibition of TPA-induced SRE transfected in HEK293 cells treated 1 hr before TPA stimulation measured after 18 hrs by luciferase reporter gene assay; format: cell-based
Outline: (§2)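 HEK293 cells were grown in DMEM with 10% FBS at 37 °C and 5% CO2. They were transiently transfected with a luciferase reporter (0.1 µg/well); reporters were AP-1 (four TRE consensus copies from GCN4), NF-κB (five responsive-element copies) or SRE. After 24 h, medium went to DMEM with 0.2% FBS. Cells were pretreated 1 h with compound or DMSO, then given TPA 10 ng/mL for 18 h. Firefly luciferase was read from passive-lysis lysates, TPA alone = 100%, in quadruplicate.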

[4] = biological target: Signal transducer and activator of transcription 3 (Homo sapiens) (UniProt P40763); experiment: Inhibition of TPA-induced phosphorylation at Tyr705 of Stat3 in HEK293 whole cell extract at 20.4 uM treated 1 hr before TPA stimulation measured after 18 hrs by immunoblot analysis; format: cell-based; outline: as §1
[5] = biological target: Signal transducer and activator of transcription 3 (Homo sapiens) (UniProt P40763); experiment: Inhibition of TPA-induced phosphorylation at Tyr705 of Stat3 in HEK293 whole cell extract at 15.8 uM treated 1 hr before TPA stimulation measured after 18 hrs by immunoblot analysis; format: cell-based; outline: as §1
[6] = biological target: T1, Inhibitor of nuclear factor kappa-B kinase subunit alpha (Homo sapiens) (UniProt O15111); experiment: Inhibition of TPA-induced IkappaBalpha phosphorylation in HEK293 whole cell extract at 20.4 uM treated 1 hr before TPA stimulation measured after 18 hrs by immunoblot analysis; format: cell-based
T1 sequence (whole entry): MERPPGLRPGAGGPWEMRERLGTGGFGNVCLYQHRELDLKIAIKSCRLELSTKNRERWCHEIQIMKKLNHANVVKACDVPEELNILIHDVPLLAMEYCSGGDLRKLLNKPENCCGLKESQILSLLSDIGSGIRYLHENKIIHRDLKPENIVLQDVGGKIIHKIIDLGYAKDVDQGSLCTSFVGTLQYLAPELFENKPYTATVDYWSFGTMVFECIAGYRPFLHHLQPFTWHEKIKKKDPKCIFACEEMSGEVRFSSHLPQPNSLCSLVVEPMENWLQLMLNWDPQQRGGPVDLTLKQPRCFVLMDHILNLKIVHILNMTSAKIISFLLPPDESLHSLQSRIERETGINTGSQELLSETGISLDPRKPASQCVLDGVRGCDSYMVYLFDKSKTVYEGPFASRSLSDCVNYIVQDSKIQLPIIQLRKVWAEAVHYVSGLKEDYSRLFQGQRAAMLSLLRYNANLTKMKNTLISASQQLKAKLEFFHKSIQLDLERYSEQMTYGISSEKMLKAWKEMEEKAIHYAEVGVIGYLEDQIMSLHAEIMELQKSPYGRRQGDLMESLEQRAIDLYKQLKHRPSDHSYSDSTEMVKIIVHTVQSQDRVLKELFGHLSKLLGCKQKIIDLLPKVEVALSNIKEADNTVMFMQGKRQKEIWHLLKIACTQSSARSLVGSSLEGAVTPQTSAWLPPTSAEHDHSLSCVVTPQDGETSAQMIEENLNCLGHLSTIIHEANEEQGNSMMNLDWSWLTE
Outline: (§3)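 HEK293 cells grown in DMEM with 10% FBS at 37 °C and 5% CO2. Cells were pretreated with quassinoid or DMSO for 1 h, then stimulated with TPA (10 ng/mL) for 18 h. Whole-cell extracts were made in RIPA buffer (10 mM Tris-HCl pH 7.5, 1 mM EDTA, 0.1% SDS, 0.1% deoxycholate, protease inhibitor). Immunoblots were probed for phospho-IκB-α, with tubulin as loading control.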

[7] = biological target: T1, Inhibitor of nuclear factor kappa-B kinase subunit alpha (Homo sapiens); experiment: Inhibition of TPA-induced IkappaBalpha phosphorylation in HEK293 whole cell extract at 40.8 uM treated 1 hr before TPA stimulation measured after 18 hrs by immunoblot analysis; format: cell-based; outline: as §3
[8] = biological target: Signal transducer and activator of transcription 3 (Homo sapiens) (UniProt P40763); experiment: Inhibition of TPA-induced phosphorylation at Tyr705 of Stat3 in HEK293 whole cell extract at 71.3 uM treated 1 hr before TPA stimulation measured after 18 hrs by immunoblot analysis; format: cell-based; outline: as §1
HEK293 = experiment: Inhibition of TPA-induced NF-kappaB transfected in HEK293 cells treated 1 hr before TPA stimulation measured after 18 hrs by luciferase reporter gene assay; format: cell-based; outline: as §2
[9] = biological target: T1, Inhibitor of nuclear factor kappa-B kinase subunit alpha (Homo sapiens); experiment: Inhibition of TPA-induced IkappaBalpha phosphorylation in HEK293 whole cell extract at 31.6 uM treated 1 hr before TPA stimulation measured after 18 hrs by immunoblot analysis; format: cell-based; outline: as §1
[10] = biological target: T1, Inhibitor of nuclear factor kappa-B kinase subunit alpha (Homo sapiens); experiment: Inhibition of TPA-induced IkappaBalpha phosphorylation in HEK293 whole cell extract at 15.8 uM treated 1 hr before TPA stimulation measured after 18 hrs by immunoblot analysis; format: cell-based; outline: as §1
[11] = Growth inhibition of human NCI60 cells; format: functional; settings: Homo sapiens, NCI60
[12] = Growth inhibition of human AP-1 beta-lactamase reporter screening assay cells at 1 uM; settings: AP-1 reporter cells
[13] = Inhibition of protein synthesis in cell-free extract of mouse Krebs2 cells by SDS-PAGE; format: functional
HeLa = experiment: Inhibition of protein synthesis in human HeLa cells assessed as [35S]methionine incorporation into protein treated for 45 mins before [35S]methionine addition by Whatman paper analysis; format: functional, cell-based
[14] = biological target: T1, Inhibitor of nuclear factor kappa-B kinase subunit alpha (Homo sapiens); experiment: Inhibition of TPA-induced IkappaBalpha phosphorylation in HEK293 whole cell extract at 35.5 uM treated 1 hr before TPA stimulation measured after 18 hrs by immunoblot analysis; outline: as §1
[15] = biological target: T1, Inhibitor of nuclear factor kappa-B kinase subunit alpha (Homo sapiens); experiment: Inhibition of TPA-induced IkappaBalpha phosphorylation in HEK293 whole cell extract at 71.3 uM treated 1 hr before TPA stimulation measured after 18 hrs by immunoblot analysis; format: cell-based; outline: as §1

Sequence of Signal transducer and activator of transcription 3 (Homo sapiens) (P40763 whole entry): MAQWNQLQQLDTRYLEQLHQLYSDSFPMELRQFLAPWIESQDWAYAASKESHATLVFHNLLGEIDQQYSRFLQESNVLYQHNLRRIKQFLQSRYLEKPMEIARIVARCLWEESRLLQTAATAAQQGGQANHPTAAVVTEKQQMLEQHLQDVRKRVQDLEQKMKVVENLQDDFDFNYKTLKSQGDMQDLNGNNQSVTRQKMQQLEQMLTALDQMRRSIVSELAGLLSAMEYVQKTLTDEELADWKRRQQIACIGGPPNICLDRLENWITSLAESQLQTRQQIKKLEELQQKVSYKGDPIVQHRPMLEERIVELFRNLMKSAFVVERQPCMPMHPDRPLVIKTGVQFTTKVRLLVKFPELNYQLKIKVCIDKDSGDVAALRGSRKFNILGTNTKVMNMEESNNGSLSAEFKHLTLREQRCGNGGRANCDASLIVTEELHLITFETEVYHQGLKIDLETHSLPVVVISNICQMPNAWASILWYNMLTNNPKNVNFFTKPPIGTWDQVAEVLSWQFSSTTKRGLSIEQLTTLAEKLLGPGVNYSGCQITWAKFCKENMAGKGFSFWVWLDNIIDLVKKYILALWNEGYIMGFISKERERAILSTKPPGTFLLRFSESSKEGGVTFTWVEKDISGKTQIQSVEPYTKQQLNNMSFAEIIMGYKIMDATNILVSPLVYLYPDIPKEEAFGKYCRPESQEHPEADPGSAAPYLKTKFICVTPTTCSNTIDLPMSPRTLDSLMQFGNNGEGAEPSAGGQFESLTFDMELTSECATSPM

CC[C@](C)(O)C(=O)O[C@H]1C(=O)O[C@@H]2C[C@H]3C(C)=CC(=O)[C@@H](O)[C@]3(C)[C@H]3[C@@]4(O)OC[C@]32[C@@H]1[C@@H](C)[C@H]4O (stereo in doubt; 4)
inhibition [1]: inactive | inhibition [2]: inactive | inhibition [3]: inactive | inhibition (Nucleic Acid): Dose-dependent effect | inhibition [4]: inactive | inhibition [5]: inactive | inhibition [6]: Active | inhibition [7]: Active | inhibition [8]: inactive | inhibition (HEK293): Dose-dependent effect

CCC(C)C(=O)O[C@H]1C(=O)O[C@@H]2C[C@H]3C(C)=CC(=O)[C@@H](O)[C@]3(C)[C@H]3[C@]4(O)OC[C@]32[C@@H]1[C@@H](C)[C@H]4O (some centres not stated) [AILANTHINONE]
inhibition [1]: inactive | inhibition [2]: inactive | inhibition [9]: Active | inhibition [10]: Active | inhibition [3]: inactive | GI50 [11]: 31000 nM | inhibition (Nucleic Acid): Dose-dependent effect | inhibition [4]: inactive | inhibition at 1 µM [12]: < 25% | inhibition [5]: inactive | IC50 [13]: 420 nM | inhibition [8]: inactive | IC50 (HeLa): 3.4 nM | inhibition (HEK293): Dose-dependent effect

CC(C)=CC(=O)O[C@@H]1[C@H]2C(C)=C[C@H](O)[C@@H](O)[C@]2(C)[C@H]2[C@]3(O)OC[C@@]24[C@@H]1OC(=O)C[C@H]4[C@@H](C)[C@H]3O
inhibition [1]: inactive | inhibition [2]: inactive | inhibition [14]: Active | inhibition [3]: inactive | GI50 [11]: 260 nM | inhibition (Nucleic Acid): Dose-dependent effect | inhibition [4]: inactive | inhibition [5]: inactive | inhibition [15]: Active | IC50 [13]: 910 nM | inhibition [8]: inactive | IC50 (HeLa): 670 nM | inhibition (HEK293): Dose-dependent effect
